# Assay results gathered from unrelated publications.
# Lines come from different studies, so protocols differ.
# Target: Sodium-dependent noradrenaline transporter (SLC6A2, Homo sapiens, UniProt P23975)
Structure (SMILES),effect on,mode,technique,cell line,concentration,inhibition
CC(C)N1CCC[C@H]1CNC(=O)c1cn(C2CCCC2)c(=O)c2c1c1ccccc1n2C,ligand displacement,,radioligand,,10 µM,28%
COCc1c(-c2cc3cc(C)cc(OC)c3s2)c2c(N)ncnn2c1CN1CCNC(=O)C1,ligand displacement,,radioligand,,10 µM,47%
CN(CCN1CCC(OC(=O)Nc2ccccc2-c2ccccc2)CC1)C(=O)c1ccc(CN2CCC(C(N)=O)CC2)cc1,ligand displacement,,radioligand,,1 µM,1%
CC(C)(C)c1ccc(C(=O)Nc2cc(Cl)c(-c3ccccc3)cc2C(=O)O)cc1,ligand displacement,,radioligand,,10 µM,91%
Cc1noc([C@H]2C[C@@H](c3ccc(C(F)(F)F)cc3)CN(C(=O)N3CCS(=O)(=O)C3)C2)n1,cell-free assay,,,,10 µM,-20.2%
O=C(Nc1cccnn1)N1CCN([C@@H]2CCOc3cc(C(F)(F)F)ccc32)CC1,ligand displacement,,,,20 µM,15%
Fc1ccc(C(OCCN2CCN(CCCc3ccccc3)CC2)c2ccc(F)cc2)cc1,transporter uptake,inhibitor,,HEK293,1 µM,89.9%
CS(=O)(=O)N1CCCC(NC(=O)[C@H](CCC2CCCCC2)NC(=O)c2ccc(CNC(=O)c3cnc4ccccn34)cc2)C1 (stereo partly drawn),cell-free assay,,,,10 µM,3%
Clc1ccc2c(C3CCN(CCc4c[nH]c5ccccc45)CC3)c[nH]c2c1,ligand displacement,,radioligand,,10 µM,90%
COc1ccc(C(CN(C)C)C2(O)CCCCC2)cc1 (stereo not drawn),transporter uptake,inhibitor,,HEK293,1 µM,28.8%
COc1ccc(S(=O)(=O)N2CCCCC2)cc1C,ligand displacement,,radioligand,,10 µM,< 30%
CCN(CC)CCCC[C@H](NC(=O)[C@H](CC(C)C)NC(=O)[C@H](C)NC(=O)[C@H](Cc1ccccc1)NC(=O)c1ccc(C(C)(C)C)cc1)C(=O)N[C@@H](CO)C(=O)OC,ligand displacement,,radioligand,,10 µM,-13%
